Experimental data published in ChEMBL document CHEMBL2401709 (J Med Chem, 2013).
The source made the active and inactive calls. The calls are words filed in the database; no cut-off is given here.

Key:
G-361 [1] = experiment: Induction of apoptosis in human G361 cells assessed as caspase 3/7 activation using Ac-DEVD-AMC as substrate at 300 nM after 24 hrs by fluorimetry assay; assay type: functional, cell-based
HCT-116 = experiment: Cytotoxicity against human HCT116 cells assessed as growth inhibition after 72 hrs by calcein AM staining-based fluoroscence assay; assay type: functional, cell-based; details: HCT-116, 72 h
G-361 [2] = experiment: Induction of apoptosis in human G361 cells assessed as induction of caspase-3 clevage at 300 nM after 24 hrs by immunoblotting analysis; assay type: functional, cell-based
Summary of the method: (§1)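 Treated G361 cells harvested into Laemmli sample buffer. Proteins resolved by SDS-PAGE and blotted to nitrocellulose. Membranes blocked, probed overnight with specific primary antibodies, then peroxidase-conjugated secondaries. ECL detection by CCD camera. Actin served as loading control.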

G-361 [3] = experiment: Cytotoxicity against human G361 cells assessed as growth inhibition after 72 hrs by calcein AM staining-based fluoroscence assay; assay type: functional, cell-based; details: G-361, 72 h
HOS = experiment: Cytotoxicity against human HOS cells assessed as growth inhibition after 72 hrs by calcein AM staining-based fluoroscence assay; assay type: functional, cell-based
K562 = experiment: Cytotoxicity against human K562 cells assessed as growth inhibition after 72 hrs by calcein AM staining-based fluoroscence assay; assay type: functional, cell-based; details: K562, 72 h
G-361 [4] = experiment: Induction of apoptosis in human G361 cells assessed as induction of caspase-7 clevage at 300 nM after 24 hrs by immunoblotting analysis; assay type: functional, cell-based; summary of the method: as §1
HeLa = experiment: Cytotoxicity against human HeLa cells assessed as growth inhibition after 72 hrs by calcein AM staining-based fluoroscence assay; assay type: functional, cell-based
[5] = biological target: Cyclin-dependent kinase 2/cyclin E1 (Homo sapiens, UniProt P24941); experiment: Inhibition of human recombinant CDK2/Cyclin E expressed in baculovirus infected sf9 cells using histone H1 as substrate
G-361 [6] = experiment: Induction of apoptosis in human G361 cells assessed as caspase 9 activation using Ac-DEHD-AMC as substrate at 300 nM after 24 hrs by fluorimetry assay; assay type: functional, cell-based; details: in the assay text read “Ac-LEHD-AMC” for “Ac-DEHD-AMC”
Summary of the method: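 G361 lysates were made in CHAPS extraction buffer, pH 7.4, clarified at 10000g, and protein-equalized. They were incubated 24 h with 100 μM Ac-LEHD-AMC in 100 mM HEPES pH 7.5, 0.5 mM EDTA, 20% glycerol, 5 mM DTT. AMC fluorescence read at 355/460 nm (ex/em).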

G-361 [7] = experiment: Induction of apoptosis in human G361 cells assessed as induction of PARP-1 clevage at 300 nM after 24 hrs by immunoblotting analysis; assay type: functional, cell-based; summary of the method: as §1
G-361 [8] = experiment: Induction of apoptosis in human G361 cells assessed as decrease in Mcl-1 protein level at 300 nM after 24 hrs by immunoblotting analysis; assay type: functional, cell-based; summary of the method: as §1
MCF7 = experiment: Cytotoxicity against human MCF7 cells assessed as growth inhibition after 72 hrs by calcein AM staining-based fluoroscence assay; assay type: functional, cell-based; details: MCF7, 72 h
G-361 [9] = experiment: Induction of apoptosis in human G361 cells assessed as decrease in Mcl-1 at 300 nM after 24 hrs by immunoblotting analysis; assay type: functional, cell-based; summary of the method: as §1
G-361 [10] = experiment: Induction of apoptosis in human G361 cells assessed as induction of caspase-9 clevage at 300 nM after 24 hrs by immunoblotting analysis; assay type: functional, cell-based; summary of the method: as §1
[11] = biological target: Cyclin-dependent kinase 1 (Homo sapiens, UniProt P06493); experiment: Inhibition of human recombinant CDK1
[12] = biological target: Cyclin-dependent kinase 9 (Homo sapiens) (UniProt P50750); experiment: Inhibition of CDK9-mediated RNA polymerase 2 phosphorylation at ser2 in human G361 cells at 300 nM after 24 hrs by immunoblotting analysis; assay type: cell-based; details: G-361; summary of the method: as §1
CDK2/CDK4 (Homo sapiens) = CDK2/CDK4 (Homo sapiens) (UniProt P11802+P24941); experiment: Inhibition of CDK2/4-mediated retinoblastoma protein phosphorylation at ser780 in human G361 cells at 300 nM after 24 hrs by immunoblotting analysis; assay type: cell-based; details: G-361; summary of the method: as §1
[13] = biological target: Cyclin-dependent kinase 2/cyclin E1 (Homo sapiens) (UniProt P24864+P24941); experiment: Ratio of roscovitine IC50 to compound IC50 for human recombinant CDK2/Cyclin E; assay type: protein-complex assay

Cyclin-dependent kinase 1, sequence (P06493 whole entry): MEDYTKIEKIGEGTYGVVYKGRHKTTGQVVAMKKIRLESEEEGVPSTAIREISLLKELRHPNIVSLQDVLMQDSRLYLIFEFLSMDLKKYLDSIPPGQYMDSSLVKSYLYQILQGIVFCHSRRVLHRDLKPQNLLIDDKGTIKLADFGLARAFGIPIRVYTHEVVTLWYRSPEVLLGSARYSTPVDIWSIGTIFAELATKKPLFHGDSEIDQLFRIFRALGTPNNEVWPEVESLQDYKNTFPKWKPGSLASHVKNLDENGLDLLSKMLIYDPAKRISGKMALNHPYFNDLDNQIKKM
Cyclin-dependent kinase 9 (Homo sapiens), sequence (P50750 whole entry): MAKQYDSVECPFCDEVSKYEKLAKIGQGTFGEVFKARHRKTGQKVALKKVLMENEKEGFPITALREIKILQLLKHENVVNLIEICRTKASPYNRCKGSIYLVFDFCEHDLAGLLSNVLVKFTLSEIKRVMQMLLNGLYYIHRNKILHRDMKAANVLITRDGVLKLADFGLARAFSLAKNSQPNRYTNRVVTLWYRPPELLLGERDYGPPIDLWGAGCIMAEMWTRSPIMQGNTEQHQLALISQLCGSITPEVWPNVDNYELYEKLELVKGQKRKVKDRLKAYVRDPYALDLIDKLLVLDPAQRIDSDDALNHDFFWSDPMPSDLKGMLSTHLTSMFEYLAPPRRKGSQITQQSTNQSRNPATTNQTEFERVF

SMILES	Activity (G-361 [1])	IC50 (HCT-116) [nM]	Activity (G-361 [2])	IC50 (G-361 [3]) [nM]	IC50 (HOS) [nM]	IC50 (K562) [nM]	Activity (G-361 [4])	IC50 (HeLa) [nM]	IC50 [5] [nM]	Activity (G-361 [6])	Activity (G-361 [7])	Activity (G-361 [8])	IC50 (MCF7) [nM]	Activity (G-361 [9])	Activity (G-361 [10])	IC50 [11] [nM]	Inhibition of RNA polymerase II Ser2 phosphorylation (qualitative) [12]	inhibition (CDK2/CDK4 (Homo sapiens))	Ratio IC50 [13]
NC1CCC(Nc2nc(NCc3ccc(-c4ccsc4)nc3)c3ncn(C4CCCC4)c3n2)CC1 (stereo unspecified)	Active	145	Active	272	89	150	Active	75	18	Active	Active	Active	100	Active	Active				
Nc1ccccc1-c1ccc(CNc2nc(NC3CCC(N)CC3)nc3c2ncn3C2CCCC2)cc1 (stereo unspecified)		930		4120	1880	1110		1010	20.5				977						
NC1CCC(Nc2nc(NCc3cc(Cl)ccc3O)c3ncn(C4CCCC4)c3n2)CC1 (stereo unspecified)		350		390	490	690		750	8				430			23			
CC(C)(O)CNc1nc(NCc2ccc(-c3ccco3)nc2)c2ncn(C3CCCC3)c2n1		1270		2100	560	1420		667	120				1300			555			
NC1CCC(Nc2nc(NCc3ccc(-c4ccccc4)cc3)c3ncn(C4CCCC4)c3n2)CC1 (stereo unspecified)									26										
NC1CCC(Nc2nc(NCc3ccc(Br)cc3)c3ncn(C4CCCC4)c3n2)CC1 (stereo unspecified)		790		1480	995	1170		1510					850						
NC1CCC(Nc2nc(NCc3ccc(-c4cccc(F)c4)nc3)c3ncn(C4CCCC4)c3n2)CC1 (stereo unspecified)	Active	74	Active	49	44	61	Active	36	14	Active	Active	Active	33	Active	Active		Active	Active	
CC(C)(O)CNc1nc(NCc2ccc(-c3ccco3)cc2)c2ncn(C3CCCC3)c2n1		16700		17400	21400	16800		14800	478				15300			> 999			
Nc1ccccc1CNc1nc(NC2CCC(N)CC2)nc2c1ncn2C1CCCC1 (stereo unspecified)		2300		2070	2030	4040		1030	18				2330			93			
NC1CCC(Nc2nc(NCc3ccc(-n4cccn4)cc3)c3ncn(C4CCCC4)c3n2)CC1 (stereo unspecified)	Active	320	Active	220	103	119	Active	170	12	Active	Active	Active	139	Active	Active		Active	Active	
NC1CCC(Nc2nc(NCc3ccc(-c4ccco4)nc3)c3ncn(C4CCCC4)c3n2)CC1 (stereo unspecified)	Active	86	Active	97	44	67	Active	30	10	Active	Active	Active	33	Active	Active		Active	Active	
NC1CCC(Nc2nc(NCc3ccc(-c4ccoc4)cc3)c3ncn(C4CCCC4)c3n2)CC1 (stereo unspecified)		1040		670	140	287		140	13				247						
NC1CCC(Nc2nc(NCc3ccc(-c4ccsc4)cc3)c3ncn(C4CCCC4)c3n2)CC1 (stereo unspecified)		315		570	120	150		220	14				145						
COc1ccccc1-c1ccc(CNc2nc(NC3CCC(N)CC3)nc3c2ncn3C2CCCC2)cc1 (stereo unspecified)		430		545	150	347		333	33				303						
NC1CCC(Nc2nc(NCc3ccc(-c4cccs4)cc3)c3ncn(C4CCCC4)c3n2)CC1 (stereo unspecified)		592		655	247	307		358	20				290						
OC1CCC(Nc2nc(NCc3ccc(-c4ccco4)nc3)c3ncn(C4CCCC4)c3n2)CC1 (stereo unspecified)		617		443	180	303		247	23				390						
NC1CCC(Nc2nc(NCc3ccc(-c4cccc(F)c4)cc3)c3ncn(C4CCCC4)c3n2)CC1 (stereo unspecified)		551		815	211	290		445	33.5				293						
NC1CCC(Nc2nc(NCc3ccc(-c4cccs4)nc3)c3ncn(C4CCCC4)c3n2)CC1 (stereo unspecified)	Active	97	Active	150	32	100	Active	40	4	Active	Active	Active	92	Active	Active		Active	Active	20
COc1ccccc1-c1ccc(CNc2nc(NC3CCC(N)CC3)nc3c2ncn3C2CCCC2)cn1 (stereo unspecified)		177		140	122	66		39	34				82						
NC1CCC(Nc2nc(NCc3ccc(-c4ccco4)cc3)c3ncn(C4CCCC4)c3n2)CC1 (stereo unspecified)		129		164	102	96		71	11.4				85						
NC1CCC(Nc2nc(NCc3ccc(Br)nc3)c3ncn(C4CCCC4)c3n2)CC1 (stereo unspecified)		577		640	935	1180		633					483						
NC1CCC(Nc2nc(NCc3ccc(-c4ccccc4O)cc3)c3ncn(C4CCCC4)c3n2)CC1 (stereo unspecified)		4350		4150	1160	2610		4180	68				2910			777			
CC[C@H](CO)Nc1nc(NCc2ccccc2)c2ncn(C(C)C)c2n1 [SELICICLIB]								28600					12300						
Nc1ccccc1-c1ccc(CNc2nc(NC3CCC(N)CC3)nc3c2ncn3C2CCCC2)cn1 (stereo unspecified)		635		730	398	200		535	10				117						
NC1CCC(Nc2nc(NCc3ccc(-c4ccccc4)nc3)c3ncn(C4CCCC4)c3n2)CC1 (stereo unspecified)		563		895	206			114	31				483			184			
